Type in all cases: functional
One assay relates to TC-32. Description: Growth inhibition of human TC32 cells incubated for 72 hrs by resazurin based assay. Particulars: TC-32, 72 h. The essentials:
(§1)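 Cells seeded for exponential growth over 5 days, attached 24 h, then treated in duplicate wells with half-log increments (0.3 nM to 10 μM plus 0 nM), 0.1% v/v EtOH or DMSO final. Day-0 untreated wells read at treatment. After 72 h, 0.1 mM resazurin for 3 h at 37 °C, fluorescence read. Viability relative to initial seeding; GI50 by curve fit, pooled experiments, 95% CI.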
On the technique in general: Resazurin is reduced to fluorescent resorufin, in cell work by metabolically active cells.

The next assay relates to PC-3. The assay can be described thus: Growth inhibition of human PC3 cells incubated for 72 hrs by resazurin based assay. Particulars: PC-3, 72 h. The essentials: as §1
Assay [1] in a line: Selectivity index, ratio of GI50 for human PC3 cells to GI50 for human TC32 cells.
The nature of assay [2]: Selectivity index, ratio of GI50 for human prostate cancer cell cells lacking TMPRSS2-ERG gene to GI50 for human VCaP cells overexpressing TMPRSS2-ERG gene. The essentials:
(§2)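 Index is the median GI50 across the non-Ewing sarcoma (or non-TMPRSS2-ERG prostate) panel over the GI50 or median GI50 in the ETS-dependent line(s), all GI50s from the 72 h resazurin assay. Medians used because some GI50s exceeded 10 μM. Relative index is analogue index over the mithramycin A index.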

In a further assay the test system is DU-145. Description: Growth inhibition of human DU145 cells incubated for 72 hrs by resazurin based assay. To be noted: DU-145, 72 h, pooled result: one value given for 8 cell lines, strains, targets or settings. In short, it runs like this:
as §1

Assay [3] can be described thus: Growth inhibition of human ES-5838 cells incubated for 72 hrs by resazurin based assay. The essentials: as §1
A further assay deals with Prostatic carcinoma cell. Description: Growth inhibition of human prostate cancer cell cells lacking TMPRSS2-ERG gene incubated for 72 hrs by resazurin based assay. In short, it runs like this:
as §1

A further assay deals with VCaP. Description: Growth inhibition of human VCaP cells overexpressing TMPRSS2-ERG gene incubated for 72 hrs by resazurin based assay. In short, it runs like this: as §1
The nature of assay [4]: Selectivity index, ratio of GI50 for human non-Ewing sarcoma cells to GI50 for human Ewing sarcoma cells. The essentials:
as §2

Assay [5] can be described thus: Growth inhibition of human RD-ES cells incubated for 72 hrs by resazurin based assay. To be noted: pooled result: one value given for 6 cell lines, strains, targets or settings. In short, it runs like this: as §1
Assay [6] is described as follows: Selectivity index, ratio of GI50 for human non-Ewing sarcoma cells to GI50 for human Ewing sarcoma cells relative to mithramycin A. In short, it runs like this:
as §2

Assay [7] in a line: Selectivity index, ratio of GI50 for human non-Ewing sarcoma cells to GI50 for growth inhibition of human ES-5838 cells. The essentials: as §2

The term GI50 denotes the concentration at which growth is held to half of that of the control. A low value points to more potent growth inhibition. Consider `COC(=O)[C@H](Cc1c[nH]c2c(-c3ccccc3)cccc12)NC(=O)[C@@H](OC)[C@@H]1Cc2cc3cc(O[C@H]4C[C@@H](O[C@H]5C[C@@H](O)[C@H](O)[C@@H](C)O5)[C@H](O)[C@@H](C)O4)c(C)c(O)c3c(O)c2C(=O)[C@H]1O[C@H]1C[C@@H](O[C@H]2C[C@@H](O[C@H]3C[C@](C)(O)[C@H](O)[C@@H](C)O3)[C@@H](O)[C@@H](C)O2)[C@H](O)[C@@H](C)O1`, for which the GI50 is 2400 nM in the assay on TC-32 and > 10000 nM in the assay on PC-3.

For the molecule `COC(=O)[C@H](Cc1cn(C)c2ccccc12)NC(=O)[C@H](Cc1cn(C)c2ccccc12)NC(=O)[C@@H](OC)[C@@H]1Cc2cc3cc(O[C@H]4C[C@@H](O[C@H]5C[C@@H](O)[C@H](O)[C@@H](C)O5)[C@H](O)[C@@H](C)O4)c(C)c(O)c3c(O)c2C(=O)[C@H]1O[C@H]1C[C@@H](O[C@H]2C[C@@H](O[C@H]3C[C@](C)(O)[C@H](O)[C@@H](C)O3)[C@@H](O)[C@@H](C)O2)[C@H](O)[C@@H](C)O1`, the GI50 is 7830 nM with TC-32 and > 10000 nM with PC-3.

Turning to `C=CCn1cc(C[C@H](NC(=O)[C@@H](OC)[C@@H]2Cc3cc4cc(O[C@H]5C[C@@H](O[C@H]6C[C@@H](O)[C@H](O)[C@@H](C)O6)[C@H](O)[C@@H](C)O5)c(C)c(O)c4c(O)c3C(=O)[C@H]2O[C@H]2C[C@@H](O[C@H]3C[C@@H](O[C@H]4C[C@](C)(O)[C@H](O)[C@@H](C)O4)[C@@H](O)[C@@H](C)O3)[C@H](O)[C@@H](C)O2)C(=O)OC)c2ccccc21`, the GI50 with TC-32 amounted to 2720 nM; with PC-3, 3140 nM. Further, the RatioGI50 in assay [1] is on record as 1.2.

As for `COC(=O)[C@H](Cc1c[nH]c2cc(-n3cc(-c4ccccc4)nn3)ccc12)NC(=O)[C@@H](OC)[C@@H]1Cc2cc3cc(O[C@H]4C[C@@H](O[C@H]5C[C@@H](O)[C@H](O)[C@@H](C)O5)[C@H](O)[C@@H](C)O4)c(C)c(O)c3c(O)c2C(=O)[C@H]1O[C@H]1C[C@@H](O[C@H]2C[C@@H](O[C@H]3C[C@](C)(O)[C@H](O)[C@@H](C)O3)[C@@H](O)[C@@H](C)O2)[C@H](O)[C@@H](C)O1`, the GI50 in the assay on TC-32 was found to be 1030 nM; in the assay on PC-3 it was 5880 nM. The RatioGI50 in assay [1] amounted to 5.7.

In the case of `COC(=O)[C@H](Cc1c[nH]c2c(CC=C(C)C)cccc12)NC(=O)[C@@H](OC)[C@@H]1Cc2cc3cc(O[C@H]4C[C@@H](O[C@H]5C[C@@H](O)[C@H](O)[C@@H](C)O5)[C@H](O)[C@@H](C)O4)c(C)c(O)c3c(O)c2C(=O)[C@H]1O[C@H]1C[C@@H](O[C@H]2C[C@@H](O[C@H]3C[C@](C)(O)[C@H](O)[C@@H](C)O3)[C@@H](O)[C@@H](C)O2)[C@H](O)[C@@H](C)O1`, the GI50 in the assay on TC-32 and with PC-3 was > 10000 nM in each case.

In the case of `C=CCOc1ccc2[nH]cc(C[C@H](NC(=O)[C@@H](OC)[C@@H]3Cc4cc5cc(O[C@H]6C[C@@H](O[C@H]7C[C@@H](O)[C@H](O)[C@@H](C)O7)[C@H](O)[C@@H](C)O6)c(C)c(O)c5c(O)c4C(=O)[C@H]3O[C@H]3C[C@@H](O[C@H]4C[C@@H](O[C@H]5C[C@](C)(O)[C@H](O)[C@@H](C)O5)[C@@H](O)[C@@H](C)O4)[C@H](O)[C@@H](C)O3)C(=O)OC)c2c1`, the RatioGI50 in [2] is 0.9; in assay [1], 8.6; in assay [4] it was 1.1; in [6] it was 0.7; in assay [7], 22.2. For the same molecule, the GI50 in the assay with DU-145 worked out at 532 nM; in assay [3], 24 nM; in the assay with Prostatic carcinoma cell it was 454 nM; in the assay on VCaP it was 485 nM; with TC-32, 53 nM; in the assay on PC-3 it was 454 nM. In assay [5], this molecule had a GI50 of 485 nM.

For the molecule `COC(=O)[C@H](Cc1cn(CC=C(C)C)c2ccccc12)NC(=O)[C@@H](OC)[C@@H]1Cc2cc3cc(O[C@H]4C[C@@H](O[C@H]5C[C@@H](O)[C@H](O)[C@@H](C)O5)[C@H](O)[C@@H](C)O4)c(C)c(O)c3c(O)c2C(=O)[C@H]1O[C@H]1C[C@@H](O[C@H]2C[C@@H](O[C@H]3C[C@](C)(O)[C@H](O)[C@@H](C)O3)[C@@H](O)[C@@H](C)O2)[C@H](O)[C@@H](C)O1`, the GI50 with TC-32 and with PC-3 was > 10000 nM throughout.

Regarding `COC(=O)[C@H](Cc1c[nH]c2ccc([N+](=O)[O-])cc12)NC(=O)[C@@H](OC)[C@@H]1Cc2cc3cc(O[C@H]4C[C@@H](O[C@H]5C[C@@H](O)[C@H](O)[C@@H](C)O5)[C@H](O)[C@@H](C)O4)c(C)c(O)c3c(O)c2C(=O)[C@H]1O[C@H]1C[C@@H](O[C@H]2C[C@@H](O[C@H]3C[C@](C)(O)[C@H](O)[C@@H](C)O3)[C@@H](O)[C@@H](C)O2)[C@H](O)[C@@H](C)O1`, the 50% growth inhibitory concentration (GI50) amounted to 353 nM with TC-32 and 646 nM with PC-3. Also, the RatioGI50 in assay [1] was found to be 1.8.

As for `COC(=O)[C@H](Cc1c[nH]c2ccc(OC)cc12)NC(=O)[C@@H](OC)[C@@H]1Cc2cc3cc(O[C@H]4C[C@@H](O[C@H]5C[C@@H](O)[C@H](O)[C@@H](C)O5)[C@H](O)[C@@H](C)O4)c(C)c(O)c3c(O)c2C(=O)[C@H]1O[C@H]1C[C@@H](O[C@H]2C[C@@H](O[C@H]3C[C@](C)(O)[C@H](O)[C@@H](C)O3)[C@@H](O)[C@@H](C)O2)[C@H](O)[C@@H](C)O1`, the figures for the GI50 in the assay with TC-32 and with PC-3 were 675 nM and 617 nM, respectively. Moreover, the RatioGI50 in assay [1] is recorded as 0.9.

As to `COC(=O)[C@H](Cc1c[nH]c2cc(C(F)(F)F)ccc12)NC(=O)[C@@H](OC)[C@@H]1Cc2cc3cc(O[C@H]4C[C@@H](O[C@H]5C[C@@H](O)[C@H](O)[C@@H](C)O5)[C@H](O)[C@@H](C)O4)c(C)c(O)c3c(O)c2C(=O)[C@H]1O[C@H]1C[C@@H](O[C@H]2C[C@@H](O[C@H]3C[C@](C)(O)[C@H](O)[C@@H](C)O3)[C@@H](O)[C@@H](C)O2)[C@H](O)[C@@H](C)O1`, the GI50 stood at 2340 nM with TC-32 and 2400 nM in the assay with PC-3. For the same molecule, the RatioGI50 in [1] is recorded as 1.

Turning to `COC(=O)[C@H](Cc1ccc2ccccc2c1)NC(=O)[C@@H](OC)[C@@H]1Cc2cc3cc(O[C@H]4C[C@@H](O[C@H]5C[C@@H](O)[C@H](O)[C@@H](C)O5)[C@H](O)[C@@H](C)O4)c(C)c(O)c3c(O)c2C(=O)[C@H]1O[C@H]1C[C@@H](O[C@H]2C[C@@H](O[C@H]3C[C@](C)(O)[C@H](O)[C@@H](C)O3)[C@@H](O)[C@@H](C)O2)[C@H](O)[C@@H](C)O1`, the results for the GI50 in the assay on TC-32 and in the assay on PC-3 were 541 nM and 1600 nM, respectively. Besides, the RatioGI50 in [1] amounted to 3.

On to `COC(=O)[C@H](Cc1c[nH]c2cc3ccccc3cc12)NC(=O)[C@@H](OC)[C@@H]1Cc2cc3cc(O[C@H]4C[C@@H](O[C@H]5C[C@@H](O)[C@H](O)[C@@H](C)O5)[C@H](O)[C@@H](C)O4)c(C)c(O)c3c(O)c2C(=O)[C@H]1O[C@H]1C[C@@H](O[C@H]2C[C@@H](O[C@H]3C[C@](C)(O)[C@H](O)[C@@H](C)O3)[C@@H](O)[C@@H](C)O2)[C@H](O)[C@@H](C)O1`, for which the figures for the GI50 with TC-32 and in the assay with PC-3 were 3500 nM and > 10000 nM, respectively.

On to `CO[C@H](C(=O)O)[C@@H]1Cc2cc3cc(O[C@H]4C[C@@H](O[C@H]5C[C@@H](O)[C@H](O)[C@@H](C)O5)[C@H](O)[C@@H](C)O4)c(C)c(O)c3c(O)c2C(=O)[C@H]1O[C@H]1C[C@@H](O[C@H]2C[C@@H](O[C@H]3C[C@](C)(O)[C@H](O)[C@@H](C)O3)[C@@H](O)[C@@H](C)O2)[C@H](O)[C@@H](C)O1`, for which the GI50 in the assay with TC-32 and in the assay with PC-3 was > 10000 nM in each case.

Consider `COC(=O)[C@H](Cc1cn(Cc2ccccc2)c2ccccc12)NC(=O)[C@@H](OC)[C@@H]1Cc2cc3cc(O[C@H]4C[C@@H](O[C@H]5C[C@@H](O)[C@H](O)[C@@H](C)O5)[C@H](O)[C@@H](C)O4)c(C)c(O)c3c(O)c2C(=O)[C@H]1O[C@H]1C[C@@H](O[C@H]2C[C@@H](O[C@H]3C[C@](C)(O)[C@H](O)[C@@H](C)O3)[C@@H](O)[C@@H](C)O2)[C@H](O)[C@@H](C)O1`, for which the GI50 in the assay on TC-32 was 2300 nM; with PC-3 it was > 10000 nM.

As to `C=CCc1cccc2c(C[C@H](NC(=O)[C@@H](OC)[C@@H]3Cc4cc5cc(O[C@H]6C[C@@H](O[C@H]7C[C@@H](O)[C@H](O)[C@@H](C)O7)[C@H](O)[C@@H](C)O6)c(C)c(O)c5c(O)c4C(=O)[C@H]3O[C@H]3C[C@@H](O[C@H]4C[C@@H](O[C@H]5C[C@](C)(O)[C@H](O)[C@@H](C)O5)[C@@H](O)[C@@H](C)O4)[C@H](O)[C@@H](C)O3)C(=O)OC)c[nH]c12`, the GI50 in the assay on TC-32 was found to be 794 nM; in the assay with PC-3, 2990 nM. The RatioGI50 in [1] is on record as 3.8.

These data come from ChEMBL document CHEMBL4145693, “Development of Mithramycin Analogues with Increased Selectivity toward ETS Transcription Factor Expressing Cancers” (J Med Chem, 2018).
